The record followed here is ChEMBL document CHEMBL4765445, “Structure-activity relationship study of novel quinazoline-based 1,6-naphthyridinones as MET inhibitors with potent antitumor efficacy” (Eur J Med Chem, 2020).

For data set [1], the target named is Vascular endothelial growth factor receptor 2 (Homo sapiens, UniProt P35968). Briefly: Inhibition of recombinant VEGFR2 kinase domain (unknown origin). An outline of the steps:
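In vitro kinase assay using purified recombinant VEGFR-2 kinase domain; IC50 determined.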

Data set [2] deals with T1, Hepatocyte growth factor receptor (Homo sapiens, UniProt P08581). Briefly: Inhibition of recombinant MET kinase domain (unknown origin).
In data set [3] the target is T1, Hepatocyte growth factor receptor. The experiment in a line: Inhibition of MET in human MKN-45 cells assessed as reduction in HGF-mediated autophosphorylation. Type of data set: cell-based.
Data set [4] concerns the target T2, Tyrosine-protein kinase receptor UFO (Homo sapiens, UniProt P30530).
T2 sequence (P30530 whole entry): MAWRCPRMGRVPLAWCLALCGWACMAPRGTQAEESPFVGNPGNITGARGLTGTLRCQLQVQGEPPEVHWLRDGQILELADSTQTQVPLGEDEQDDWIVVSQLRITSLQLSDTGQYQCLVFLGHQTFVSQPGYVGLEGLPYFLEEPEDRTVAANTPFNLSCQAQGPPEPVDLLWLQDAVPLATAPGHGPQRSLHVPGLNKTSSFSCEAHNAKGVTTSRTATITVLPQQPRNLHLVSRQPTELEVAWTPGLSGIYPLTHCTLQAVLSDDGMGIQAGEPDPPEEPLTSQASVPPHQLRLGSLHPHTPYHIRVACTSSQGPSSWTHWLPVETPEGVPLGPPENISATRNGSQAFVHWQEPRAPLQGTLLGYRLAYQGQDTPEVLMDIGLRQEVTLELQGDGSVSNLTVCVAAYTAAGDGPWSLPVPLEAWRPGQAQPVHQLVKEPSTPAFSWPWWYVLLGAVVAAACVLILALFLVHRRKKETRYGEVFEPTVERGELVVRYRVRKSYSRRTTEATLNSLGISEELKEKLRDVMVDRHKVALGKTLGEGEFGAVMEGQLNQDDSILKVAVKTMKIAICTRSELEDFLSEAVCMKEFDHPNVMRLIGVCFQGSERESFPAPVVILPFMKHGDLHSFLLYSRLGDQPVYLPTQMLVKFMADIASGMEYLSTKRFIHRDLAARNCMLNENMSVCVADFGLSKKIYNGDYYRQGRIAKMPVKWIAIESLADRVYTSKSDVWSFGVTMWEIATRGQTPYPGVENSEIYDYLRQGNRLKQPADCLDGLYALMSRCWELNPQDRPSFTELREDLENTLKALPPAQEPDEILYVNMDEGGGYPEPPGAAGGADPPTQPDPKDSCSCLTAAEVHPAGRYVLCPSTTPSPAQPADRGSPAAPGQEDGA
Briefly: Inhibition of Axl (unknown origin).

Data set [5] addresses Proto-oncogene tyrosine-protein kinase receptor Ret (Homo sapiens, UniProt P07949). The experiment in a line: Inhibition of RET (unknown origin).
Data set [6] has as its target Platelet-derived growth factor receptor beta (Homo sapiens, UniProt P09619). Briefly: Inhibition of PDGFRbeta (unknown origin).
In data set [7] the target is T3, Receptor-type tyrosine-protein kinase FLT3 (Homo sapiens, UniProt P36888).
T3 sequence (P36888 whole entry): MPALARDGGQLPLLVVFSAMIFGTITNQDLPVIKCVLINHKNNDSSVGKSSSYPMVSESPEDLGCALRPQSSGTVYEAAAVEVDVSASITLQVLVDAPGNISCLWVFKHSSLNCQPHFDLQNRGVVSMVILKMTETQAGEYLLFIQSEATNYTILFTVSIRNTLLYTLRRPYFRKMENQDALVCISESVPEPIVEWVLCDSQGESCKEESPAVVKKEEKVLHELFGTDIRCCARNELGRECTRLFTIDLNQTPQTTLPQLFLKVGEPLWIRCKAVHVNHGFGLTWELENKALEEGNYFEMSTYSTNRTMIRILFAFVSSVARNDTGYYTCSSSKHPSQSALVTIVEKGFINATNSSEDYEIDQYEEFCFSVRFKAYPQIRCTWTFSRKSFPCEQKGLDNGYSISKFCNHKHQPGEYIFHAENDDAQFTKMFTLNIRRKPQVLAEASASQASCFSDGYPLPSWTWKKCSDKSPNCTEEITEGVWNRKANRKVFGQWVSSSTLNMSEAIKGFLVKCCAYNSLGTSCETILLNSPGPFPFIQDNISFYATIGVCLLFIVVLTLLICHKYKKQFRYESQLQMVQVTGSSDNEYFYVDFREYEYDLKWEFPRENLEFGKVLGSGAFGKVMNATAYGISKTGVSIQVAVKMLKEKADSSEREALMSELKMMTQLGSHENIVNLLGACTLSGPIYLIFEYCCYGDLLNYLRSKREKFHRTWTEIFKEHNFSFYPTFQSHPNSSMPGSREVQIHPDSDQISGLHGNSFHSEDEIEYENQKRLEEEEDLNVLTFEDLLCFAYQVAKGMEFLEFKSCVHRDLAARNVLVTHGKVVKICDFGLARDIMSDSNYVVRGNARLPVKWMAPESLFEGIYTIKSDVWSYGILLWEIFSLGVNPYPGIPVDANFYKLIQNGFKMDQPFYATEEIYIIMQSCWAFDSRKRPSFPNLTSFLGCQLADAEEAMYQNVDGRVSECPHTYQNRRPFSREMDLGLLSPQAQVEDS
Briefly: Inhibition of FLT3 (unknown origin).

Data set [8] concerns the target Macrophage-stimulating protein receptor (Homo sapiens, UniProt Q04912). Briefly: Inhibition of Ron (unknown origin).
Data set [9] concerns the target Mast/stem cell growth factor receptor Kit (Homo sapiens, UniProt P10721). Briefly: Inhibition of c-KIT (unknown origin).
Data set [10] in a line: Half life in human liver microsomes. It counts as ADME, Microsome. On the technique in general: Microsomes from liver hold many membrane-bound enzymes, among them those of drug oxidation.
For data set [11], the species on record is Homo sapiens. Briefly: Selectivity ratio of IC50 for recombinant VEGFR2 (unknown origin) to IC50 for recombinant MET (unknown origin). Put shortly: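 In vitro enzyme assays used purified recombinant MET and VEGFR-2 kinase domains, each tested separately. IC50 values are in nM. The ratio divides the VEGFR-2 enzyme IC50 by the MET enzyme IC50.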

The structures appear in SMILES notation.

The term IC50 denotes the concentration needed to halve the response being measured. What is called half-life is how long it takes for the measured level to halve.

T1 sequence (P08581 whole entry, the tested form may be a part): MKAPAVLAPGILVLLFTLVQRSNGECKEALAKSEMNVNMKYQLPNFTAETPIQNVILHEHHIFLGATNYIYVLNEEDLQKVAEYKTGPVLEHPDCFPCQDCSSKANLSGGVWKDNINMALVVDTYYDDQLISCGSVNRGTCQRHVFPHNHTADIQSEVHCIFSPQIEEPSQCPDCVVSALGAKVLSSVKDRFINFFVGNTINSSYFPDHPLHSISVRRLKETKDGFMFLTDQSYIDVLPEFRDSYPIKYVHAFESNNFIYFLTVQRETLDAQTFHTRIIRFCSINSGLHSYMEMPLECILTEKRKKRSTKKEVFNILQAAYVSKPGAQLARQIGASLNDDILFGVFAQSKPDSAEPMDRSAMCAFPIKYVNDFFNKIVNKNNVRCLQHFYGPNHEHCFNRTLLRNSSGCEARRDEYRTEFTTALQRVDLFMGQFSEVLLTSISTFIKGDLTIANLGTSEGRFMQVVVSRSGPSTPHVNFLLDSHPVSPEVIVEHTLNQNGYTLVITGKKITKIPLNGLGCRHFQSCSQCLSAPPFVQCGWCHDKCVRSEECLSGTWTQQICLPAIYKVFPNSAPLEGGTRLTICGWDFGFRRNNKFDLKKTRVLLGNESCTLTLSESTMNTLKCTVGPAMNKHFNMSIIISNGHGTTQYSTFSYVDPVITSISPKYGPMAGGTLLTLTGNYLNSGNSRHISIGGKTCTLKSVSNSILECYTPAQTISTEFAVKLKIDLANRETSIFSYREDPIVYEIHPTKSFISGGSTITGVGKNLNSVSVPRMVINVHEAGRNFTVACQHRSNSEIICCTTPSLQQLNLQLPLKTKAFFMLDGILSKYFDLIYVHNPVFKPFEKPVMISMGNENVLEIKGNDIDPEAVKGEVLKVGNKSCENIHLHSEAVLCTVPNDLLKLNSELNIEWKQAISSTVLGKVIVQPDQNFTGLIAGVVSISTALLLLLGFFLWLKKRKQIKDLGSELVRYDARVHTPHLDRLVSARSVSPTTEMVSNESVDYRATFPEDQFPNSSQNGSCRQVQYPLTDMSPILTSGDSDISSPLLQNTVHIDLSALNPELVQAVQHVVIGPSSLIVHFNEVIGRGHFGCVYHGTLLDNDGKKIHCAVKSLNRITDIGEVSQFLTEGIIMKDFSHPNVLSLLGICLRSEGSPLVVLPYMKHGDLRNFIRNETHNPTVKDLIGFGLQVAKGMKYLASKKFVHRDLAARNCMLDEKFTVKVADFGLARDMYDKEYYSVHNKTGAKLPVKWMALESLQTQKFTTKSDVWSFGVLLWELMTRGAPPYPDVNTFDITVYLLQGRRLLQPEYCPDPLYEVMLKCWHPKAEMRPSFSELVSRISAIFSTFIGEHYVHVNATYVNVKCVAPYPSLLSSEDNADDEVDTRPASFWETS
Vascular endothelial growth factor receptor 2, sequence (P35968 whole entry, the tested form may be a part): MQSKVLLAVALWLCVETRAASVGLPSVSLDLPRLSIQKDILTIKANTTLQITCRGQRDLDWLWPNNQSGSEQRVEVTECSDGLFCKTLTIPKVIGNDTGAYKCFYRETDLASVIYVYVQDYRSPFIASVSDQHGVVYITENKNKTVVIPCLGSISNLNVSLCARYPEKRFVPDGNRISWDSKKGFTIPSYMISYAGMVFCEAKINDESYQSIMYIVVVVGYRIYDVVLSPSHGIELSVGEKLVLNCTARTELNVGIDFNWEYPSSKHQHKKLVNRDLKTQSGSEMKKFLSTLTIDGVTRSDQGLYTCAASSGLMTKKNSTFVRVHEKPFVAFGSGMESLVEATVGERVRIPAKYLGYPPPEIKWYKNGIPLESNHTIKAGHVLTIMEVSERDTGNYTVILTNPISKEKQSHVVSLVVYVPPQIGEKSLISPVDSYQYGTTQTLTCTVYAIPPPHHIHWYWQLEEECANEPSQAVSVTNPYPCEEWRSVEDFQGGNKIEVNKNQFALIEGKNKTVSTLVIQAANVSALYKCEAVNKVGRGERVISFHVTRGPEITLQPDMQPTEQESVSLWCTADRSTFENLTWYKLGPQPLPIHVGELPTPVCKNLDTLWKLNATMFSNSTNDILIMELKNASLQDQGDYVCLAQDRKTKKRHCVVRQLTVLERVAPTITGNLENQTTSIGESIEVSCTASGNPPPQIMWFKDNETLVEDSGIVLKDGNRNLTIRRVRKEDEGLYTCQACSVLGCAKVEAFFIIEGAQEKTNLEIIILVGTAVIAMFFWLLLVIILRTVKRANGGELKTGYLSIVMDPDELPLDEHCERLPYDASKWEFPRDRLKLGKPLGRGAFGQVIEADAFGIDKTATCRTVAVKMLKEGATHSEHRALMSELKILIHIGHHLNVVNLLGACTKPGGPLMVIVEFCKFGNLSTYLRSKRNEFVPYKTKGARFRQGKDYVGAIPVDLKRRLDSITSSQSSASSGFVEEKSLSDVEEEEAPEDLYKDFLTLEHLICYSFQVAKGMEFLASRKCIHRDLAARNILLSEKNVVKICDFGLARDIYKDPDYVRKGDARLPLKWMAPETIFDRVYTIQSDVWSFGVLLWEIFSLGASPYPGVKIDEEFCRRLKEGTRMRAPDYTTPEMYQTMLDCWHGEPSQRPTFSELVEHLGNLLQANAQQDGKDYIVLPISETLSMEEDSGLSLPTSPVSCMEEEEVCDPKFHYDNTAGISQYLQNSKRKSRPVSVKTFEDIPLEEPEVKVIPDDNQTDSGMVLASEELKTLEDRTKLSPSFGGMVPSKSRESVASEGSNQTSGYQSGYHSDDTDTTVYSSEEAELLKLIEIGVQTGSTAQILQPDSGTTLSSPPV
Mast/stem cell growth factor receptor Kit, sequence (P10721 whole entry): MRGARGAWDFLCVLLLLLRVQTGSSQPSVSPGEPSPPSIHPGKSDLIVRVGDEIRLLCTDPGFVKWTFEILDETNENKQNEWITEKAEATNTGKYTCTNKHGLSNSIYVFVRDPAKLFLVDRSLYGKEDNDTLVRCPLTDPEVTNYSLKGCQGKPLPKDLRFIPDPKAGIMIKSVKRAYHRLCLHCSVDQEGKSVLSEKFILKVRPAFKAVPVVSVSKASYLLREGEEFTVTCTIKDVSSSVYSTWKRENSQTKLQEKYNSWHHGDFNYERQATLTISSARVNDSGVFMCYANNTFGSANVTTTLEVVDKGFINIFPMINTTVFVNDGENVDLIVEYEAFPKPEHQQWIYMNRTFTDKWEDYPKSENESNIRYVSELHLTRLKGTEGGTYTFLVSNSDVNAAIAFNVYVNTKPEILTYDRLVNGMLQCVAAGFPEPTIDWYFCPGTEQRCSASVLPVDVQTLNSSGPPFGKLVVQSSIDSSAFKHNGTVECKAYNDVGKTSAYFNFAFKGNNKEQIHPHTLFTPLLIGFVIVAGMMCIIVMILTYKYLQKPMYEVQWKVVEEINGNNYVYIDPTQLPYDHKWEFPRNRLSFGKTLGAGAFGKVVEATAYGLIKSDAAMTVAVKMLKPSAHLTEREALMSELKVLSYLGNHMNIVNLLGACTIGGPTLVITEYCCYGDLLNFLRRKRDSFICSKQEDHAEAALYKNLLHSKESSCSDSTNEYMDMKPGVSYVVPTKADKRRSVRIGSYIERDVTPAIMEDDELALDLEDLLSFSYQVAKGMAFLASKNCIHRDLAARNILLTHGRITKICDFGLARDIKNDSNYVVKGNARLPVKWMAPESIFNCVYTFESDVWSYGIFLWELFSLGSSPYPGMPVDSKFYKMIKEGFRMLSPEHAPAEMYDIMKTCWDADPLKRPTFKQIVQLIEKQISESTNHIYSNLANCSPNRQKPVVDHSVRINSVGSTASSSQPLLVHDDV
Proto-oncogene tyrosine-protein kinase receptor Ret, sequence (P07949 whole entry): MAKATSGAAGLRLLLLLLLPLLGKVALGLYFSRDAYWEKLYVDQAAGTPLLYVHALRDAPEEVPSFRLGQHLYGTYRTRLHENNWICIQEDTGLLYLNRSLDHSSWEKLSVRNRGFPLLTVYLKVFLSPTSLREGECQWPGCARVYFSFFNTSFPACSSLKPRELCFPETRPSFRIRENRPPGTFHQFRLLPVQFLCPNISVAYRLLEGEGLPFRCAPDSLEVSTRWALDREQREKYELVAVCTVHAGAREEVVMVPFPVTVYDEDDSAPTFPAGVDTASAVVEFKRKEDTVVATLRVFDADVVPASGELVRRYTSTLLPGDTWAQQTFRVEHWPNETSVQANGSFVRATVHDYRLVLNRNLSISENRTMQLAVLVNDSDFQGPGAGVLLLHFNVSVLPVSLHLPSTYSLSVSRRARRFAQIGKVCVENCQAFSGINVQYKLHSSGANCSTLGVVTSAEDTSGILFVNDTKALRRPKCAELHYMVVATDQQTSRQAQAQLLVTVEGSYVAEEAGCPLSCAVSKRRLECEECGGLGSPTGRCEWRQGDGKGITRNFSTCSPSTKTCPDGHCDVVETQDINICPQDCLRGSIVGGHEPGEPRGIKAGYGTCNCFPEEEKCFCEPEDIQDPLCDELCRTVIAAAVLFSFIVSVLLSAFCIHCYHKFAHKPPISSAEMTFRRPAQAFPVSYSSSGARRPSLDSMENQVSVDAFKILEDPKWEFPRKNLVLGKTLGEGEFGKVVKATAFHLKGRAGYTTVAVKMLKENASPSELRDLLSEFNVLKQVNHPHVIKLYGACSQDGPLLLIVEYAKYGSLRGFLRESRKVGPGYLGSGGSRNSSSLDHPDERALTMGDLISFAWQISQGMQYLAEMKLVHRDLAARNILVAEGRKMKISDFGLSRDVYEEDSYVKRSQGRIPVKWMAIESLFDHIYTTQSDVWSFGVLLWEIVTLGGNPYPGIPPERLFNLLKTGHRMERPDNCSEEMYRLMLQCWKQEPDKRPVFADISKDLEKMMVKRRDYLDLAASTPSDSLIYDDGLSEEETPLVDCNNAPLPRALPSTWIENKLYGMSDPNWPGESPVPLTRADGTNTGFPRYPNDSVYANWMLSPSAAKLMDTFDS

In the case of `COc1cc2c(Oc3ccc(Nc4nccc5[nH]cc(-c6ccc(F)cc6)c(=O)c45)cc3F)ncnc2cc1OCCCN1CCCC1`, the IC50 in data set [1] turned out to be 128 nM; in [2], 8.3 nM; in data set [3], 130 nM.

In the case of `COc1cc2ncnc(Oc3ccc(Nc4nccc5[nH]cc(-c6ccc(F)cc6)c(=O)c45)cc3F)c2cc1OC`, the IC50 came to 11 nM in [4]; 267 nM in data set [1]; 65.3 nM in data set [5]; 1360 nM in data set [6]; 10.2 nM in data set [7]; 90.1 nM in data set [8]. Moreover, the IC50 in data set [9] was determined as 45.1 nM; in [3], 59.4 nM. This molecule also had a half-life in data set [10] of 4.83 h. Also, the Ratio IC50 in data set [11] turned out to be 27.6.

Take `COc1cc2ncnc(Oc3ccc(Nc4nccc5[nH]cc(-c6ccc(F)cc6)c(=O)c45)cc3F)c2cc1OCCO.Cc1ccc(S(=O)(=O)O)cc1`: the results for the IC50 in [1] and in data set [2] were 12.3 nM and 3.5 nM, respectively. Also, the half-life in [10] was 4.68 h.

For `COCCn1cc(-c2ccc(F)cc2)c(=O)c2c(Nc3ccc(Oc4ncnc5cc(OC)c(OC)cc45)c(F)c3)nccc21`, the IC50 was greater than 3000 nM in data set [1] and 164 nM in data set [2].

Take `COCCOc1cc2c(Oc3ccc(Nc4nccc5[nH]cc(-c6ccc(F)cc6)c(=O)c45)cc3F)ncnc2cc1OC`: the results for the IC50 in [1] and in data set [2] were 97.3 nM and 36 nM, respectively.

For `COc1cc2c(Oc3ccc(Nc4nccc5[nH]cc(-c6ccc(F)cc6)c(=O)c45)cc3F)ncnc2cc1OCCCN1CCOCC1`, the IC50 in [1] was found to be 227 nM; in data set [2], 21.7 nM.

With `O=c1c(-c2ccc(F)cc2)c[nH]c2ccnc(Nc3ccc(Oc4ncnc5cc6c(cc45)OCCOCCOCCO6)c(F)c3)c12`, the IC50 in data set [1] was determined as 47.6 nM; in [2] it was 9.5 nM. The same molecule registered a half-life in data set [10] of 0.83 h.

For the molecule `CCN(CC)CCCOc1cc2c(Oc3ccc(Nc4nccc5[nH]cc(-c6ccc(F)cc6)c(=O)c45)cc3F)ncnc2cc1OC`, the results for the IC50 in data set [1], in [2] and in [3] were 163 nM, 9.4 nM and 397 nM, respectively.

As for `COc1cc2c(Oc3ccc(Nc4nccc5[nH]cc(-c6ccc(F)cc6)c(=O)c45)cc3F)ncnc2cc1OCC1CCN(C)CC1`, the IC50 is 33 nM in data set [1] and 15.4 nM in [2].

Regarding `COc1cc2ncnc(Oc3ccc(Nc4nccc5[nH]cc(-c6ccc(F)cc6)c(=O)c45)cc3F)c2cc1OCCCN1CCCC1`, the IC50 is 145 nM in data set [1] and 8.1 nM in [2].

`COc1cc2ncnc(Oc3ccc(Nc4nccc5[nH]c(C)c(-c6ccc(F)cc6)c(=O)c45)cc3F)c2cc1OC`: the IC50 in data set [1] was determined as 455 nM; in data set [2] it was 227 nM.

As to `COc1cc2c(Oc3ccc(Nc4nccc5[nH]cc(-c6ccc(F)cc6)c(=O)c45)cc3F)ncnc2cc1OCCCO`, the IC50 in [1] is 68 nM; in [2], 39.3 nM.

With `COCCOc1cc2ncnc(Oc3ccc(Nc4nccc5[nH]cc(-c6ccc(F)cc6)c(=O)c45)cc3F)c2cc1OC`, the IC50 in data set [1] was determined as 140 nM; in data set [2], 42 nM.

Consider `COc1cc2ncnc(Oc3ccc(Nc4nccc5c4c(=O)c(-c4ccc(F)cc4)cn5C)cc3F)c2cc1OC`, for which the IC50 in data set [1] is greater than 3000 nM; in [2] it was 7.1 nM; in data set [3] it was 82.9 nM. In data set [10], this molecule came in with a half-life of 4.27 h. Also, the Ratio IC50 in data set [11] was greater than 422.

As to `CCn1cc(-c2ccc(F)cc2)c(=O)c2c(Nc3ccc(Oc4ncnc5cc(OC)c(OC)cc45)c(F)c3)nccc21`, the IC50 in data set [1] is greater than 3000 nM; in data set [2] it was 28.8 nM. For the same molecule, in [11], the Ratio IC50 is greater than 275.

With `COc1cc2c(Oc3ccc(Nc4nccc5[nH]cc(-c6ccc(F)cc6)c(=O)c45)cc3F)ncnc2cc1OCCO.Cc1ccc(S(=O)(=O)O)cc1`, the IC50 in data set [1] stood at 21.7 nM; in data set [2], 13.9 nM. For the same molecule, the half-life in data set [10] turned out to be 3.85 h.

Take `COc1cc2ncnc(Oc3ccc(Nc4nccc5[nH]cc(-c6ccc(F)cc6)c(=O)c45)cc3F)c2cc1OCCCN1CCCCC1`: the IC50 was 208 nM in data set [1] and 15.5 nM in data set [2].

On to `COc1cc2c(Oc3ccc(Nc4nccc5[nH]cc(-c6ccc(F)cc6)c(=O)c45)cc3F)ncnc2cc1OCCN1CCOCC1`, for which the IC50 in data set [2] is 24.5 nM.

Take `COc1cc2ncnc(Oc3ccc(Nc4nccc5[nH]cc(-c6ccc(F)cc6)c(=O)c45)cc3F)c2cc1OCCCN1CCOCC1`: the IC50 in data set [1] came to 121 nM; in data set [2], 23.2 nM.

Consider `COc1cc2c(Oc3ccc(Nc4nccc5[nH]cc(-c6ccc(F)cc6)c(=O)c45)cc3F)ncnc2cc1OCC(C)(C)O`, for which the values for the IC50 in data set [1] and in data set [2] were 93.9 nM and 65.2 nM, respectively.

As for `COc1cc2ncnc(Oc3ccc(Nc4nccc5c4c(=O)c(-c4ccc(F)cc4)cn5CC(=O)c4ccccc4)cc3F)c2cc1OC`, the IC50 is greater than 3000 nM in data set [1] and 196 nM in [2].

Regarding `COc1cc2ncnc(Oc3ccc(Nc4nccc5[nH]cc(-c6ccc(F)cc6)c(=O)c45)cc3F)c2cc1OCC(C)(C)O`, the IC50 was determined as 52.9 nM in data set [1] and 7.9 nM in [2]. Further, the half-life in [10] came out at 4.17 h.

Turning to `COCCOc1cc2ncnc(Oc3ccc(Nc4nccc5[nH]cc(-c6ccc(F)cc6)c(=O)c45)cc3F)c2cc1OCCOC`, the results for the IC50 in data set [1] and in [2] were 79.2 nM and 19.5 nM, respectively.
